Assay results published in PMC4269301 (International journal of peptide research and therapeutics, 2014).
Square brackets hold non-standard residues; d marks the D form. Peptide text beside a SMILES is read from it. Nle = CCCC[C@H](N)C(=O)O

Legend:
[1] = target: T1, GRK5 (Homo sapiens, UniProt P34947); assay: GRK5 phosphorylation of light-activated rhodopsin; format: biochemical; details: for inhibition at 100 µM: read-out: % Inhibition (100 μM) of GRK5 phosphorylation of rhodopsin; for Inhibition of GRK5 phosphorylation of rhodopsin: peptides 10, 30 and 100 μM, four or more experiments in duplicate
[2] = target: T2, GRK2 (Homo sapiens, UniProt P25098, S670A); assay: GRK2 phosphorylation of light-activated rhodopsin; format: biochemical; details: peptides 10, 30 and 100 μM; four or more experiments in duplicate
T2 sequence (P25098 1-689 S670A): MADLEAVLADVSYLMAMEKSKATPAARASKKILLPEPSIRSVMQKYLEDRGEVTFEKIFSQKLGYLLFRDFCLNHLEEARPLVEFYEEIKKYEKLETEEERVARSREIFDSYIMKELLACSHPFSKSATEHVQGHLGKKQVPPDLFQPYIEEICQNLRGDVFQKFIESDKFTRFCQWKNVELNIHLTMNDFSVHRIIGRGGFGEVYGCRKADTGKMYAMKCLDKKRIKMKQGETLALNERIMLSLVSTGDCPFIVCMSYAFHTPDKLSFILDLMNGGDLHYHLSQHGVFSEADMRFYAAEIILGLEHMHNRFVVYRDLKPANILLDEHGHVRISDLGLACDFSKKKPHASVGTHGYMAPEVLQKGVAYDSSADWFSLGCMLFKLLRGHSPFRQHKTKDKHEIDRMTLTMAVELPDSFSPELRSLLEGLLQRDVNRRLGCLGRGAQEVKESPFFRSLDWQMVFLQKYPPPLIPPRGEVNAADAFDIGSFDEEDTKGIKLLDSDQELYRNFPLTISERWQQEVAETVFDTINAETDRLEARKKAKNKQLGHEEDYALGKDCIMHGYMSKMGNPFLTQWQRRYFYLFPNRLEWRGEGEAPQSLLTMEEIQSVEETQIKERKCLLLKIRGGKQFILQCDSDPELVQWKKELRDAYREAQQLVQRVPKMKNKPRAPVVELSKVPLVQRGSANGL
How it was run: (§1)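 Light-activated (475 nm, 30 s) rhodopsin, 0.5 μM, from urea-stripped bovine ROS. Kinase was purified GRK2 (His₆, S670A, Sf9/baculovirus, Ni-IMAC) or N-terminal His₆ full-length human GRK6, at 10–100 nM. Buffer: 20 mM Tris pH 7.5, 10 mM MgCl₂, 1 mM EDTA, 100 μM [γ³²P]ATP; peptides in DMSO (2–4 %). Ran 5 min, then SDS-PAGE and autoradiography. ≥4 experiments in duplicate, % of control.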

[3] = system: GRK6; assay: GRK6 phosphorylation of light-activated rhodopsin; format: biochemical, human; details: peptides 10, 30 and 100 μM; four or more experiments in duplicate
How it was run: as §1

[4] = target: T3, GRK7 (Homo sapiens, UniProt Q8WTQ7); assay: GRK7 phosphorylation of light-activated rhodopsin; format: biochemical; details: peptides 10, 30 and 100 μM; four or more experiments in duplicate
T3 sequence (Q8WTQ7 1-553): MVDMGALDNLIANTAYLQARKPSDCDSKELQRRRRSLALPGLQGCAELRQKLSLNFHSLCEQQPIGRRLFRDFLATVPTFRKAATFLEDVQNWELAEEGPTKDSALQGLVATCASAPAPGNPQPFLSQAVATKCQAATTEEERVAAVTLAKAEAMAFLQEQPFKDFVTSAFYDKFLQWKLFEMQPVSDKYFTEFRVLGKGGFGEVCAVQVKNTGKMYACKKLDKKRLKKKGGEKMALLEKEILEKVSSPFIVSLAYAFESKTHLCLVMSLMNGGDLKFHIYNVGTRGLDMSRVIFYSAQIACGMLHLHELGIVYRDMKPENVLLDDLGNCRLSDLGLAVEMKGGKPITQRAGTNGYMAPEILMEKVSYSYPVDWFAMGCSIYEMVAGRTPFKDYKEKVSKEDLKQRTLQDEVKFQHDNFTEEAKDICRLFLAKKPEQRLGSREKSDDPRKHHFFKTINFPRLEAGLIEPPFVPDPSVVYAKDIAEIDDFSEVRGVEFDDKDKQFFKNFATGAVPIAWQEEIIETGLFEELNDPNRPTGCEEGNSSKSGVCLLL
How it was run: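 Substrate is urea-stripped bovine rod outer segment rhodopsin (0.5 μM in reaction buffer; 0.5–4 μM per legend), light-activated at 475 nm for 30 s. Peptides are dissolved in DMSO (2–4% final) and quantified by A280. Results are normalised to the no-peptide control as mean ± SEM.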

[5] = target: T2, GRK2; assay: GRK2 phosphorylation of tubulin; format: biochemical; details: for Effect on GRK2 phosphorylation of tubulin, basal activity: 60 min
How it was run: (§2)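 Bovine brain tubulin 500 nM with 100 nM GRK2 (His₆, S670A, Sf9-expressed) or human His₆-GRK5; 20 mM Tris pH 7.5, 1 mM EDTA, 10 mM MgCl₂, 5 μM DTT, 100 μM [γ³²P]ATP; 60 min, 30 °C. 12 % SDS-PAGE; ³²P-tubulin counted from excised bands or by autoradiogram densitometry. Mean ± SEM, ≥4 experiments in duplicate, % of control; one-way ANOVA.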

[6] = target: T1, GRK5; assay: GRK5 phosphorylation of tubulin; format: biochemical; details: for % inhibition of GRK5 phosphorylation of tubulin: 100 μM peptide, 100 nM GRK5, 60 min
How it was run: as §2

[7] = system: GRK6; details: ref previous study of the α9 peptide (Baameur et al. 2010); cited from earlier work

T1 sequence (P34947 whole entry): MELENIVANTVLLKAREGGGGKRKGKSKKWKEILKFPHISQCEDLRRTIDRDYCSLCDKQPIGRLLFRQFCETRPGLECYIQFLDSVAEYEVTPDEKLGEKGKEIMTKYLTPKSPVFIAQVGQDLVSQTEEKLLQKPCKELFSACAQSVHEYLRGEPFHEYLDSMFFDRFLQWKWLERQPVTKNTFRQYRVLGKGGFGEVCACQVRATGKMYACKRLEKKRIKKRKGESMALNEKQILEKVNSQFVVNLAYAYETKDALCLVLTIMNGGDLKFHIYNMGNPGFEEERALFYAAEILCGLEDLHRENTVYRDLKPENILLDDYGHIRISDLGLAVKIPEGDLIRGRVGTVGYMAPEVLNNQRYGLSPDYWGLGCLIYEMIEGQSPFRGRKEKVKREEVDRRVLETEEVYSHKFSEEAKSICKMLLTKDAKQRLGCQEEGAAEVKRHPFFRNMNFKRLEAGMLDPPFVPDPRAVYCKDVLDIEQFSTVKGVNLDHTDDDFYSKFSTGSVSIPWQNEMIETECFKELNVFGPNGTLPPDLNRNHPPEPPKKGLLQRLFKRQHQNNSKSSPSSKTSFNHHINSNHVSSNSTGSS

Row | Compound | IC50 [1] [µM] | inhibition at 100 µM [1] [%] | Inhibition of GRK5 phosphorylation of rhodopsin [1] | Inhibition of GRK2 phosphorylation of rhodopsin [2] | Inhibition of GRK6 phosphorylation of rhodopsin [3] | Inhibition of GRK7 phosphorylation of rhodopsin [4] | further results
1 | CCCC[C@H](NC(=O)[C@H](CO)NC(C)=O)C(=O)N[C@@H](Cc1ccccc1)C(=O)N[C@@H](Cc1ccccc1)C(=O)N[C@@H](CC(=O)O)C(=O)N[C@@H](CCCNC(=N)N)C(=O)N[C@@H](Cc1ccccc1)C(=O)N[C@@H](CC(C)C)C(=O)N[C@@H](C)C(=O)N[C@@H](Cc1c[nH]c2ccccc12)C(=O)N[C@@H](CCCCN)C(=O)N[C@@H](Cc1c[nH]c2ccccc12)C(=O)N[C@@H](CC(C)C)C(=O)N[C@@H](CCC(=O)O)C(=O)N[C@@H](CCCNC(=N)N)C(N)=O [Peptide Q172A] (Ac-S[Nle]FFDRFLAWKWLER-NH2) | 15.1 ± 7.3 | 95 | – | – | – | – | –
2 | CCCC[C@H](NC(=O)[C@H](CO)NC(C)=O)C(=O)N[C@@H](Cc1ccccc1)C(=O)N[C@@H](Cc1ccccc1)C(=O)N[C@@H](CC(=O)O)C(=O)N[C@@H](C)C(=O)N[C@@H](Cc1ccccc1)C(=O)N[C@@H](CC(C)C)C(=O)N[C@@H](CCC(N)=O)C(=O)N[C@@H](Cc1c[nH]c2ccccc12)C(=O)N[C@@H](CCCCN)C(=O)N[C@@H](Cc1c[nH]c2ccccc12)C(=O)N[C@@H](CC(C)C)C(=O)N[C@@H](CCC(=O)O)C(=O)N[C@@H](CCCNC(=N)N)C(N)=O [Peptide R169A] (Ac-S[Nle]FFDAFLQWKWLER-NH2) | 7.2 ± 4.8 | 98 | inhibited | less inhibition | inhibited | inhibited | IC50 [5]: ~30 µM; % inhibition of GRK2 phosphorylation of tubulin ([5]; 100 μM peptide, 0.5 μM tubulin, 100 nM GRK2, 60 min, 30 °C): 60–80%; IC50 [6]: ~30 µM; % inhibition of GRK5 phosphorylation of tubulin ([6]; 0.5 μM tubulin, 30 °C): 60–80%
3 | CCCC[C@H](NC(=O)[C@H](CO)NC(C)=O)C(=O)N[C@@H](Cc1ccccc1)C(=O)N[C@@H](Cc1ccccc1)C(=O)N[C@@H](CC(=O)O)C(=O)N[C@@H](CCCNC(=N)N)C(=O)N[C@@H](Cc1ccccc1)C(=O)N[C@@H](CC(C)C)C(=O)N[C@@H](CCC(N)=O)C(=O)N[C@@H](Cc1c[nH]c2ccccc12)C(=O)N[C@@H](CCCCN)C(=O)N[C@@H](Cc1c[nH]c2ccccc12)C(=O)N[C@@H](CC(C)C)C(N)=O [Peptide T2] (Ac-S[Nle]FFDRFLQWKWL-NH2) | 5.2 ± 2 | 98 | – | – | – | – | –
4 | CCCC[C@H](NC(=O)[C@H](CO)NC(C)=O)C(=O)N[C@@H](Cc1ccccc1)C(=O)N[C@@H](Cc1ccccc1)C(=O)N[C@@H](CC(=O)O)C(=O)N[C@@H](CCCNC(=N)N)C(=O)N[C@@H](Cc1ccccc1)C(=O)N[C@@H](CC(C)C)C(=O)N[C@@H](CCC(N)=O)C(=O)N[C@@H](Cc1c[nH]c2ccccc12)C(=O)N[C@@H](CCCCN)C(=O)N[C@@H](Cc1c[nH]c2ccccc12)C(N)=O [Peptide T3] (Ac-S[Nle]FFDRFLQWKW-NH2) | 6.1 ± 4.4 | 97 | – | – | – | – | –
5 | CCCC[C@H](NC(=O)[C@H](CO)NC(C)=O)C(=O)N[C@@H](Cc1ccccc1)C(=O)N[C@@H](Cc1ccccc1)C(=O)N[C@@H](CC(=O)O)C(=O)N[C@@H](CCCNC(=N)N)C(=O)N[C@@H](Cc1ccccc1)C(=O)N[C@@H](CC(C)C)C(=O)N[C@@H](CCC(N)=O)C(=O)N[C@@H](Cc1c[nH]c2ccccc12)C(=O)N[C@@H](CCCCN)C(=O)N[C@@H](Cc1c[nH]c2ccccc12)C(=O)N[C@@H](CC(C)C)C(=O)N[C@@H](CCC(=O)O)C(=O)N[C@@H](CCCNC(=N)N)C(N)=O [α9 (164–178)] (Ac-S[Nle]FFDRFLQWKWLER-NH2) | 15.9 ± 4.3 | 89 | – | – | – | – | Inhibition of GRK6 (previous study) [7]: no inhibition
6 | CCCC[C@H](NC(=O)[C@H](CCC(=O)O)NC(=O)[C@H](CC(N)=O)NC(=O)[C@H](CCC(N)=O)NC(=O)[C@H](Cc1c[nH]c2ccccc12)NC(=O)[C@@H]1CCCN1C(=O)[C@@H](NC(=O)[C@H](CO)NC(=O)[C@@H](NC(C)=O)C(C)C)[C@@H](C)CC)C(=O)N[C@H](C(=O)N[C@@H](CCC(=O)O)C(N)=O)[C@@H](C)CC [α10] (Ac-VSIPWQNE[Nle]IE-NH2) | – | – | inhibited | less inhibition | inhibited | inhibited | Effect on GRK2 phosphorylation of tubulin, basal activity ([5]; 0.5 μM tubulin, 30 °C): not significant; % inhibition of GRK5 phosphorylation of tubulin ([6]; 0.5 μM tubulin, 30 °C): ~ 45%
7 | Ac-FFDAFLQWK-NH2 [Peptide T5] | – | – | – | – | – | – | % Inhibition (100 μM) of GRK5 phosphorylation of rhodopsin ([1]; 100 μM peptide, 0.5 μM light-activated rhodopsin, 100 μM ATP, 5 min): 22%
8 | Ac-FFDRFLQWKWLER-NH2 [Peptide T1] | 23.9 ± 16 | 95 | – | – | – | – | –
9 | Ac-ILENLKDCGLF-NH2 [TCT, reference compound] | ~10 | – | showed inhibition | relatively inactive | showed inhibition | showed inhibition | Effect on GRK2 phosphorylation of tubulin, basal activity ([5]; 0.5 μM tubulin, 30 °C): no significant effect; Effect on GRK5 phosphorylation of tubulin, basal activity ([6]; 0.5 μM tubulin, 60 min, 30 °C): no significant effect
